Only some compounds are listed: those with a hit (about 1.9% of all), similar ones and a draw of the others.
Rce1 inh = yeast Ras-converting enzyme inhibition. Q03530. yeast membranes, quenched prenylated peptide cleavage fluorescence. calls only. hit rate 0.27% among 290,000;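 active means fall in fluorescence gain of 50% or more versus controls, with final raw signal at or below 3038400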;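 further: plate controls were neutral control wells for no effect and wells lacking membranes for full effect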
Target sequence (Q03530 whole entry, looked up): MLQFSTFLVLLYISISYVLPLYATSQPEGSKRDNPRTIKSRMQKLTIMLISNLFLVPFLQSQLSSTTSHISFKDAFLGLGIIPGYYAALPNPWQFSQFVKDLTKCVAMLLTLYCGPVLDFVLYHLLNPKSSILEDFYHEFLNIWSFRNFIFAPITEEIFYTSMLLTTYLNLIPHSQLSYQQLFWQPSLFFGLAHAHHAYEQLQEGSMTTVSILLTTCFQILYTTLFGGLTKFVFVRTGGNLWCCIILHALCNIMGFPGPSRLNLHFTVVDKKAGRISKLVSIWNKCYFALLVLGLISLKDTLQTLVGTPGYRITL
beta cell repl = induces beta-cell replication in MIN6 cells. MIN6 cells proliferation, ATPlite luminescence, 48 h; cells starved in 0.2% serum; 100% = growth in 10% serum. proliferation, % at 10 µM. hit rate 0.29% among 330,000;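 active means compounds whose signal lies at least 3.5 SD above the mean of all wells on their plate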;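 further: 0% = DMSO-treated cells in low-serum medium and 100% = 10% serum control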
PG9 Ab binder = PG9 antibody binding by small molecule | TR-FRET gp120-PG9 antibody binding | inhibition, % at 6.7 µM | hit rate 0.43% among 360,000; in the data active means inhibition above about 8.5%
Yeast superoxide = caloric restriction mimetics inhibiting age-related superoxide in yeast; AID 2690; superoxide response (% of plate mean), % at 10 µM; S. cerevisiae aged cells, superoxide DHE fluorescence; active compounds read low; hit rate 0.18% among 330,000;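 active means superoxide response under a set limit, about three screen SD below normal, cut at about 65% in these data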;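 further: yeast aged for seven days with compound at 30 °C before DHE staining; 100% = average MFI of all compound-treated wells on the plate with controls excluded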
UCH37 DUB inh = human UCH37 deubiquitinating enzyme inhibition | hit rate 0.33% among 330,000 | purified proteasome/UCH37, Ub-AMC cleavage fluorescence | Q9Y5K5 | AID 588478 | inhibition, % (test concentration not listed);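 active means mean inhibition over replicate wells above about 20%, limit read from the data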;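 further: 0% = compound-free wells with enzyme and 100% = wells lacking proteasome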
Target sequence (Q9Y5K5 whole entry, looked up): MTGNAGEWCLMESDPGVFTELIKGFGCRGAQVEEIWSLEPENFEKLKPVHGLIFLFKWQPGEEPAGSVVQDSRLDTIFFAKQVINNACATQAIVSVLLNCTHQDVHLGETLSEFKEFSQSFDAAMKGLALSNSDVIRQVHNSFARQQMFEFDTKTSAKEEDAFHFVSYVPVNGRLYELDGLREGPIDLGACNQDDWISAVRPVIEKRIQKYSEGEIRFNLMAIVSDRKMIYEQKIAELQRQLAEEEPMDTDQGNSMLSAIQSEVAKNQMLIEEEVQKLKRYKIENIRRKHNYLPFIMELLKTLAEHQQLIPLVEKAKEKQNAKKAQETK
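Signal – fluorescence, ex 355 nm, em 460 nm · System – Proteasome-bound UCH37 · Input – 0.15 nM proteasome as dispensed · Timing – 30 min preincubation with enzyme, 25 min cleavage at room temperature · Read-out basis – percent inhibition of cleavage signal versus uninhibited and no-proteasome wells · Medium – Tris-HCl pH 7.4 with ATP-MgCl2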
NR1D1 modulator = Rev-erb alpha (human) modulation. P20393. Rev-erbα–FITC-DNA binding, fluorescence polarization, 90 min. activity, % at 10 µM. hit rate 0.79% among 370,000;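 active means activity above about 14%, limit read from the data; passing the limit was not always enough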;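 further: 0% = DMSO wells with 35 nM protein and 100% = DMSO wells with 750 nM protein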
* = called active by the depositor; i = inactive; nt = no result given; + = active, no number.

SMILES	Rce1 inh	beta cell repl	PG9 Ab binder	Yeast superoxide	UCH37 DUB inh	NR1D1 modulator
N=c1c2c(ncn1Cc1ccco1)Oc1ccc3ccccc3c1C2c1ccccc1 (centres undefined)	+	-6	-1	89	3	-14
Cc1cccc(OCCn2cc(C=NNC(=O)c3ccncc3)c3ccccc32)c1	nt	nt	nt	nt	1	nt
Cn1c(CCNS(=O)(=O)c2ccccc2)nnc1SCc1cccnc1	+	-2	0	120	1	0
OCCN1CCN(c2nc(-c3ccccc3)c3cc(Br)ccc3n2)CC1	i	-6	8.7*	101	-27	-2
C[C@@H]1CN(S(=O)(=O)C(C)(C)C)[C@@H](CCO)/C1=C\c1ccccc1	nt	nt	-2	nt	4	8
CC(OC(=O)/C(C#N)=C/c1ccc(N(C)C)cc1)C(=O)N(C)c1ccccc1 (centres undefined)	i	1	0	103	nt	12
C#CNC(=O)C1(CC=C)CCNCC1	i	-5	1	nt	32*	-4
Cc1cccc(NC(=O)C2(c3ccc([N+](=O)[O-])cc3)CCCC2)c1	+	-3	1	102	4	0
CC(OC(=O)c1ccc([N+](=O)[O-])s1)C(=O)NC1CCCCC1C (centres undefined)	nt	-6	-2	150	23*	-1
FC(F)(F)c1cccc(NN=Cc2ccccc2)c1	nt	nt	nt	nt	3	nt
C=CC#CC[N+]1(CC#Cc2ccccc2)CCOCC1	i	nt	-105	nt	29*	-17
Cc1cccc2cc(C=NNC(=O)CN3CCOCC3)c(Cl)nc12	nt	nt	nt	nt	-4	nt
CCc1cc2cc(C(=O)Nc3ccccc3F)sc2s1	i	-3	0	115	-1	11
CCOc1ccc(-c2c(C(=O)NN=Cc3ccncc3)nnn2-c2nonc2N)cc1	nt	nt	nt	nt	1	nt
OCCCNc1ncnc2sc(-c3ccccc3)cc12	+	1	3	99	nt	-4
CCN(CC)CCNC(=O)c1[nH]c2ccc(OCc3ccccc3)cc2c1C	+	-6	-3	110	-18	0
COc1ccc(C(=O)NN=C(C)CC(=O)NC2CCCCC2)c(OC)c1	nt	nt	nt	nt	3	nt
COc1cc(SC)ccc1C(=O)N1CCCCCC1	i	-1	-1	108	0	1
Cc1cccc(NC(=O)c2ccccc2O)c1C	i	-2	-4	78	-4	-1
C=CCc1ccc(OCCOc2ccc(C=Nn3cnnc3)cc2OCC)c(OC)c1	nt	nt	nt	nt	1	nt
CCN(CC)CCN(C(=O)c1cc2ccccc2cc1OC)c1nc2ccc(F)cc2s1	+	-7	-1	101	2	6
CC1=CC2=NC(=O)CC(C)(C(=O)N(CC(=O)NC3CCCC3)Cc3ccccc3)N2C=C1 (centres undefined)	+	-2	-1	110	-166	1
COc1cc(C=NNc2nc3ccccc3s2)cc([N+](=O)[O-])c1O	nt	nt	nt	nt	22*	nt
COCCNC(=O)c1onc(CSc2cc(C)cc(C)c2)c1C(=O)O	i	-2	-1	107	34*	-2
COc1cc(-c2c(C#N)c(N)nc3[nH]c(=S)[nH]c(=O)c23)ccc1O	i	-1	-2	95	23*	-2
SMILES	Rce1 inh	beta cell repl	PG9 Ab binder	Yeast superoxide	UCH37 DUB inh	NR1D1 modulator
COc1ccc(N(CC(=O)NN=C(C)c2ccc(OC)c(OC)c2)S(=O)(=O)c2ccccc2)cc1	nt	nt	nt	nt	-1	nt
O=[N+]([O-])c1ccc(N2CCN(S(=O)(=O)c3ccccc3[N+](=O)[O-])CC2)cc1N1CCc2ccccc2C1	i	6.0*	-2	95	nt	8
CC1CCN(S(=O)(=O)c2ccc(C(=O)Nc3nnc(C4=COCCO4)o3)cc2)CC1	i	-5	-4	113	10	-2
CN(CC(=O)Nc1ccc(F)cc1)C(=O)CN1C(=O)NC2(CCCCC2)C1=O	nt	-3	0	104	1	-7
CC(=NNC(=O)c1ccccc1O)C1C(=O)c2ccccc2C1=O	nt	nt	nt	nt	21*	nt
O=C1c2ccccc2C(=O)c2c1oc(C(F)(F)F)c2C(=O)c1ccccc1	i	-4	0	i	24*	0
Cc1cc(NC(=O)COC(=O)c2nccnc2N)n(-c2ccccc2)n1	+	-6	-1	104	-408	0
COc1ccccc1NS(=O)(=O)c1cccc(C(=O)NN=Cc2ccc3c(c2)OCCO3)c1	nt	nt	nt	nt	-3	nt
CCOC(=O)c1c(-c2ccc(C)cc2)csc1N=CN(C)C	nt	nt	nt	nt	5	nt
CCN(CC)C(=O)c1[nH]cnc1C(=O)N[C@@H](C)C(=O)OC(C)(C)C	i	0	-3	112	32*	-1
COc1ccc(CC(=O)OCC(=O)Nc2ccc(Br)cc2)cc1	+	3	-2	149	3	4
COc1cc(C=NNC(=O)CSc2nc3ccccc3n2C)cc(OC)c1OC	nt	nt	nt	nt	8	nt
CC(C)NCC(O)COCCOc1ccc(Br)cc1 (centres undefined)	+	0	2	107	7	-8
CN(C(=O)c1ccc(NC(=O)Cc2cccc(NC(=O)C3CCN(C(=O)C4CCCC4)CC3)c2)cc1)C1CCCC1	nt	-2	1	112	22*	6
Cn1cccc1CC(=O)NNC(=S)Nc1ccc(Cl)cc1Cl	i	-3	0	104	0	0
CC(C)c1nc2c(s1)CCc1onc(-c3ccc(Cl)cc3)c1-2	i	-5	-3	nt	24*	-3
CC(C)C(NC(=O)C12CC3CC(CC(C3)C1)C2)C(=O)NN=CC1=C(N2CCOCC2)/C(=C\c2ccc([N+](=O)[O-])cc2)CC1 (centres undefined)	nt	nt	nt	nt	6	nt
CC(=O)N[C@@H](C)c1nc2ccccc2n1CCCN1CCN(c2nc(-c3ccc(C)cc3)cs2)CC1	+	-8	0	93	6	2
CCC1=NNc2cccc3c(OC)ccc1c23	i	-6	nt	55*	-7	nt
N#CC(/C(=N/S(=O)(=O)c1cccs1)c1ccccc1)c1nc2ccccc2[nH]1 (centres undefined)	+	-2	0	96	nt	2
CCCC(=NNc1ccc(Cl)cc1)c1cnnc(-c2ccccc2)n1	nt	nt	nt	nt	8	nt
Oc1ccc(C=NN(Cc2ccccc2)c2ccccc2)cc1	nt	nt	nt	nt	6	nt
CC(=Cc1ccccc1)C=C1SC(=S)N(CCCC(=O)Nc2ccc(C(=O)O)cc2)C1=O	nt	nt	-3	nt	nt	-3
CC(=NNC(=O)c1nnn(-c2nonc2N)c1-c1cccs1)c1cccnc1	nt	nt	nt	nt	5	nt
COc1ccccc1C(=O)NCC(=O)NN=C(C)Cc1ccccc1	nt	nt	nt	nt	0	nt
